In ChEMBL document CHEMBL4513216, “Probing the Open Global Health Chemical Diversity Library for Multistage-Active Starting Points for Next-Generation Antimalarials” (ACS Infect Dis, 2020):

Test: Toxicity liver stage against HepG2, at 10uM
Type: cell-based
Set-up: test concentration 10 uM, cell line HepG2-A16-CD81EGFP
Conditions: human, HepG2-A16-CD81EGFP cells; read-out: INHIBITION
Summary of the method: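 Uninfected HepG2-A16-CD81EGFP cells, 3 × 10^3 per well, 1536-well, plated on prespotted compound at 10 μM final, parasite-free screening media added to match infected plates; puromycin 10 μM positive, DMSO 0.5% negative; run in parallel with 48 h PbLuc assay at 37 °C, 5% CO2; viability by CellTiter-Glo luminescence, normalized to controls.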

Going from `COc1cccc2c1OCC(Cc1cc(C(N)=O)ccn1)C2` (stereo unspecified) to `COc1ccccc1OCc1cc(C(=O)N2CCN(C(C)=O)CC2)n[nH]1`, the cytotoxicity at 10 µM falls from 5.83% to -2.59%.

First: CC(C)Cn1cncc1CNC1CCSC1 (stereo unspecified)
Second: CC(C)N1CCC(NCc2cccnc2N(C)Cc2ccccc2)CC1
The cytotoxicity at 10 µM of the first is lower: -2.34% for the first, 21% for the second.

Going from `COC1CCN(S(=O)(=O)N2C[C@H](c3ccccc3)[C@@H](N)C2)CC1` to `Cn1ccc(CN2CCC(c3ccccc3)CC2)cc1=O`, the cytotoxicity at 10 µM falls from 11.8% to -6.46%.

Compared with `Cc1cc(C)c(C(=O)NC(c2nnc3n2CCNCC3)C(C)C)c(C)c1` (stereo unspecified), `Cc1cc(C)cc(OCCN2CCn3c(C)nnc3C2)c1` is lower in cytotoxicity at 10 µM: -7.01% for the first, -9.08% for the second.

First: Cc1cc(N2CCCN(c3nc(C)nc(C)c3C)CC2)ccn1
Second: Cc1cc(C)n(CC2CCCN2Cc2nc(N)c3ccccc3n2)n1 (stereo unspecified)
The cytotoxicity at 10 µM of the first is lower: -13.1% for the first, -11.7% for the second.

Going from `COc1ccc2c(C)nc(N3C[C@@H](C)O[C@@H](C)C3)nc2c1` to `CO[C@@H]1CCN(c2nnc(C)s2)C[C@@H]1Cc1ccccc1`, the cytotoxicity at 10 µM rises from 6.77% to 10.5%.

First: CCc1oc(C(=O)NCCSc2ncn[nH]2)cc1CN1CCCC1
Second: CCc1nc(CN2CCCN(C(=O)C(C)n3cncn3)CC2)cs1 (stereo unspecified)
The cytotoxicity at 10 µM of the first is higher: -5.25% for the first, -7.26% for the second.

Going from `CCN(CC)CCc1nc2c([nH]1)CC(c1ccc(Cl)cc1)CNC2=O` (stereo unspecified) to `CCN(Cc1ccc2c(c1)OCCO2)C(=O)Cn1cccnc1=O`, the cytotoxicity at 10 µM rises from -58.9% to -5.1%.

First: COCC(=O)N(Cc1cccnc1)CC1CCCN(C2CCCCC2)C1 (stereo unspecified)
Second: CC1c2ncc(COCc3ccccn3)n2CCN1C1CCCC1 (stereo unspecified)
The cytotoxicity at 10 µM of the first is lower: 1.72% for the first, 12.8% for the second.

Going from `O=C(NCc1cccnc1)C1CN(c2cnc3ccccc3n2)CCN1` (stereo unspecified) to `O=C(c1ccccc1)N1CCO[C@@H]2CN(c3cnccn3)C[C@@H]2C1`, the cytotoxicity at 10 µM rises from -48.9% to 0.442%.

Going from `CC(=O)N[C@@H]1CN(Cc2oc3ccccc3c2C)C[C@H]1c1ccc(C)o1` to `CCC1=N[C@@]2(CC[C@@H]3CN(Cc4ccccc4C)C[C@@H]32)C(=O)N1`, the cytotoxicity at 10 µM rises from -12.3% to 8.4%.

First: COCCn1cnnc1Cn1ccnc1-c1ccoc1
Second: CCn1ccnc1C1CCN(c2ncnc3ccsc23)CC1
The cytotoxicity at 10 µM of the first is lower: -2.66% for the first, 5.31% for the second.

First: C/C(=C\c1ccco1)CN(C)C(C)c1ccccn1 (stereo unspecified)
Second: CC(C)Oc1ncccc1CNC(=O)c1ccco1
The cytotoxicity at 10 µM of the first is lower: -3.49% for the first, 1.32% for the second.

First: Cc1cc(F)ccc1N1CCC(N2C[C@@H](CN(C)C)[C@@H](CO)C2)CC1
Second: CCN1CCN(C2CCN(Cc3nc4ccccc4o3)CC2)C1=O
The cytotoxicity at 10 µM of the first is lower: -12.1% for the first, 5.61% for the second.

Compared with `CN(CCNc1ncc2c(n1)CCN2c1ccccc1)S(C)(=O)=O`, `COc1cc(S(=O)(=O)N2CCCc3ccccc32)cc(C(=O)O)c1OC` is higher in cytotoxicity at 10 µM: 0.557% for the first, 1.8% for the second.

Going from `Cc1cnccc1CN(C)C(=O)C(C)(C)NC(=O)c1cccs1` to `CC(C)c1cc(NC(=O)c2ccc(C(=O)NC(C)(C)C)cc2)[nH]n1`, the cytotoxicity at 10 µM falls from 6.89% to -0.164%.

First: Cc1nc(NC(=O)N2CCCC(N(C)C)C2)nn1C (stereo unspecified)
Second: Cc1ccc2c(n1)N(CCn1cccn1)CCN(C(=O)NC1CC1)C2
The cytotoxicity at 10 µM of the first is lower: -9.4% for the first, -4.58% for the second.

First: COc1ncc(CN2CC[C@@](C)(O)[C@H](Oc3cccc(F)c3)C2)cn1
Second: COc1ccccc1OCCNC1CCCN(Cc2noc(C)n2)C1 (stereo unspecified)
The cytotoxicity at 10 µM of the first is higher: 1.68% for the first, -19.1% for the second.

First: O=C(NC1CCN(C2CC2)CC1)N1CCN(c2cnccn2)CC1
Second: O=C([C@H]1CN(Cc2ccncc2)C[C@H]2OCC[C@@H]12)N1CCCCO1
The cytotoxicity at 10 µM of the first is lower: -6.97% for the first, 9.01% for the second.

Going from `Cc1noc(C)c1CCC(=O)N1CCCN(CC(N)=O)CC1` to `CCc1nc(CN2CCCN(Cc3nnc(C4CC4)o3)CC2)no1`, the cytotoxicity at 10 µM rises from -12.4% to -9.26%.

First: O=C(CN1CCCC(Cn2cncn2)C1)NCCC1=CCCCC1 (stereo unspecified)
Second: Cc1cnn(CC2CCCCN2CCCS(N)(=O)=O)c1 (stereo unspecified)
The cytotoxicity at 10 µM of the first is lower: -3.33% for the first, 4.02% for the second.

First: CCN(Cc1ccc2c(c1)OCO2)C(=O)Cn1cccnc1=O
Second: O=C(c1ccc2c(c1)OCCO2)N1CCCC(n2ccnc2)C1 (stereo unspecified)
The cytotoxicity at 10 µM of the first is higher: -2.27% for the first, -16.3% for the second.

Going from `Cc1cnn(CC2CCCN2Cc2noc(C3CC3)n2)c1` (stereo unspecified) to `COCC1CC2(CCN(CC3CC3)CC2)CN1Cc1csc(C)n1` (stereo unspecified), the cytotoxicity at 10 µM rises from -17.3% to 4.26%.

Compared with `Cc1cc(C(=O)N2CCCCC2C)ccc1NCCCO` (stereo unspecified), `Cc1cc(C(=O)N2C[C@@H]3CC[C@H]2CN(C(=O)c2ccncc2)C3)cs1` is higher in cytotoxicity at 10 µM: -4.35% for the first, -2.56% for the second.

Compared with `Cc1cnn(CCNCC(=O)NCC2(c3ccccc3)CCC2)c1`, `Cn1ccc(CN2CCC3(CC2)CC(Nc2ccccn2)CO3)n1` (stereo unspecified) is lower in cytotoxicity at 10 µM: 5.87% for the first, -1.19% for the second.

Compared with `CN(Cc1ccncc1)C1COC2(CCN(c3ncc(F)cn3)CC2)C1` (stereo unspecified), `Fc1cnc(N2CC[C@@H]3OC(COCc4cccnc4)CC[C@@H]32)nc1` (stereo partly specified) is higher in cytotoxicity at 10 µM: 6.95% for the first, 9.94% for the second.

Going from `O=C(c1ccncc1)N1CCOC2(COCCN(c3cncnc3)C2)C1` (stereo unspecified) to `COCCN1CCO[C@@H]2CN(C(=O)COc3ccc(C)cc3)C[C@@H]2C1`, the cytotoxicity at 10 µM falls from 8.58% to -0.572%.

Compared with `CC(C)N1[C@@H](C(=O)NCCN(C)C)C[C@H]2CN(c3ncccn3)C[C@H]21`, `O=S1(=O)NC(=CSCc2ccccc2)Nc2ccccc21` is lower in cytotoxicity at 10 µM: 8.73% for the first, 0.603% for the second.
